The values that follow come from ChEMBL document CHEMBL1255435, “Mechanism of resistance of hepatitis C virus replicons to structurally distinct cyclophilin inhibitors” (Antimicrob Agents Chemother, 2010).

Some results are limits rather than exact numbers.

The test system of experiment [1] is Hepatitis C virus. The experiment in a line: Antiviral activity against cyclosporine A-resistant HCV subtype 1b Con1 infected in human HuH7 cells assessed as reduction in viral RNA level after 48 hrs by qRT-PCR analysis. The conditions noted are these: Con1, Huh-7, 48 h. In general terms: Real-time PCR tracks product formation cycle by cycle.
For experiment [2], the system named is Hepatitis C virus. The experiment in a line: Antiviral activity against HCV subtype 1b Con1 infected in human HuH7 cells assessed as reduction in viral RNA level after 48 hrs by MTS assay. The conditions noted are these: Con1, Huh-7, 48 h. For orientation: Tetrazolium dyes change colour on reduction, which living cells bring about.
Experiment [3] deals with Hepatitis C virus. The experiment in a line: Antiviral activity against cyclosporine A/NIM-resistant HCV subtype 1b Con1 infected in human HuH7 cells assessed as reduction in viral RNA level after 48 hrs by qRT-PCR analysis. The conditions noted are these: Con1, Huh-7, 48 h.
In experiment [4] the test system is Hepatitis C virus. The experiment in a line: Antiviral activity against HCV subtype 1b Con1 infected in human HuH7 cells assessed as reduction in viral RNA level after 48 hrs by qRT-PCR analysis. The conditions noted are these: Con1, Huh-7, 48 h. The format is functional, organism-based, Hepacivirus hominis. In short, it runs like this:
(§1)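 Con1 genotype 1b subgenomic replicon Huh7 cells (clone A or derived lines) were seeded at 10,000/well overnight without G418. They were treated 48 h with serially diluted compound in 2% FBS and 0.5% DMSO. HCV RNA was measured by TaqMan qRT-PCR and normalized to total RNA. Six replicates per point; EC50 is the concentration giving 50% reduction in HCV RNA.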

Experiment [5] concerns Hepatitis C virus. The experiment in a line: Antiviral activity against wild type HCV subtype 1b Con1 infected in human HuH7 cells assessed as reduction in viral RNA level after 48 hrs by qRT-PCR analysis. The format is functional, organism-based, Hepacivirus hominis. The conditions noted are these: Con1, Huh-7, 48 h. In short, it runs like this: as §1
Experiment [6] has as its system Hepatitis C virus. The experiment in a line: Antiviral activity against HCV subtype 1b Con1 harboring NS5A and NS5B C575G mutant […] infected in human HuH7 cells assessed as reduction in viral RNA level after 48 hrs by qRT-PCR analysis. The experiment is classed as functional, organism-based, Hepacivirus hominis. The conditions noted are these: Con1, Huh-7, 48 h.

The subject of experiment [7] is Hepatitis C virus. The experiment in a line: Antiviral activity against HCV subtype 1b Con1 infected in cyclosporine A/NIM-resistant human HuH7 cells assessed as reduction in viral RNA level after 48 hrs by qRT-PCR analysis. The experiment is classed as functional, organism-based, Hepacivirus hominis. The conditions noted are these: Con1, Huh-7, 48 h. In short, it runs like this: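 CsA/NIM-resistant cells were cured of replicon: G418 removed, then 1 μM BILN2061 for 2 weeks and 5 μM for 2 more. Wild-type pCon1 replicon RNA was electroporated back in and cells selected in 250 μg/ml G418 for at least 2 weeks. Pooled colonies were treated 48 h with compound; EC50 came from qRT-PCR HCV RNA normalized to total RNA.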

Experiment [8] has as its system Hepatitis C virus. The experiment in a line: Antiviral activity against cyclosporine A/NIM811-resistant HCV subtype 1b Con1 infected in human HuH7 cells assessed as reduction in viral RNA level after 48 hrs by qRT-PCR analysis. The experiment is classed as functional, organism-based, Hepacivirus hominis. The conditions noted are these: Con1, Huh-7, 48 h. In short, it runs like this:
as §1

Experiment [9] concerns Hepatitis C virus. The experiment in a line: Antiviral activity against cyclosporine A/NIM811-resistant HCV subtype 1b Con1 infected in human HuH7 cells assessed as reduction in viral RNA level after 48 hrs by qRT-PCR analysis relative to control. The format is functional, Hepacivirus hominis, Huh-7. An outline of the steps: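 Clone A replicon cells were resistance-selected by 8-week passage with increasing CsA up to 5 μM, then 5 μM NIM811 for 5 more weeks, with 250 μg/ml G418. Control cells were passaged in 0.2% DMSO for the same period. Both were seeded at 10,000/well and treated 48 h with serial dilutions in 2% FBS/0.5% DMSO. HCV RNA was measured by qRT-PCR, normalized to total RNA. EC50 expressed as fold over DMSO control.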

In experiment [10] the test system is Hepatitis C virus. The experiment in a line: Antiviral activity against HCV subtype 1b Con1 harboring NIM-resistant NS5A gene infected in human HuH7 cells assessed as reduction in viral RNA level after 48 hrs by qRT-PCR analysis. The conditions noted are these: Con1, Huh-7, 48 h.
Experiment [11] relates to Hepatitis C virus. The experiment in a line: Antiviral activity against HCV subtype 1b Con1 infected in human HuH7 cells assessed as reduction in viral RNA level after 48 hrs by qRT-PCR analysis relative to control. The format is functional, Hepacivirus hominis, Huh-7. In short, it runs like this: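 Subgenomic genotype 1b Con1 replicon cells (clone A and derived lines) seeded 10,000/well overnight without G418, then treated 48 h with serially diluted compound in 2% FBS, 0.5% DMSO. HCV RNA quantified by TaqMan qRT-PCR, normalized to total RNA; six replicates per point. Percent inhibition versus control cells; EC50 is the concentration reducing HCV RNA by 50%.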

In experiment [12] the test system is Hepatitis C virus. The experiment in a line: Antiviral activity against HCV subtype 1b Con1 harboring wild type protease infected in human HuH7 cells assessed as reduction in viral RNA level after 48 hrs by qRT-PCR analysis. The experiment is classed as functional, organism-based, Hepacivirus hominis. The conditions noted are these: Con1, Huh-7, 48 h. In short, it runs like this:
as §1

On to `C/C=C/C[C@@H](C)[C@@H](O)[C@H]1C(=O)N[C@@H](CC)C(=O)N(C)CC(=O)N(C)[C@@H](CC(C)C)C(=O)N[C@@H](C(C)C)C(=O)N(C)[C@@H](CC(C)C)C(=O)N[C@@H](C)C(=O)N[C@H](C)C(=O)N(C)[C@@H](CC(C)C)C(=O)N(C)[C@@H](CC(C)C)C(=O)N(C)[C@@H](C(C)C)C(=O)N1C` [CYCLOSPORINE], for which the EC50 is 3390 nM in the experiment with Hepatitis C virus [1], 210 nM in the experiment with Hepatitis C virus [2] and above 10 µM with Hepatitis C virus [3].

As to `COc1ccc2c(O[C@@H]3C[C@H]4C(=O)N[C@]5(C(=O)O)C[C@H]5/C=C\CCCCC[C@H](NC(=O)OC5CCCC5)C(=O)N4C3)cc(-c3csc(NC(C)C)n3)nc2c1` [CILUPREVIR], the EC50 with Hepatitis C virus [4] was 1.4 nM.

Turning to `C/C=C/C[C@@H](C)[C@@H](O)[C@H]1C(=O)N[C@@H](CC)C(=O)N(C)CC(=O)N(C)[C@@H]([C@@H](C)CC)C(=O)NC(C(C)C)C(=O)N(C)[C@@H](CC(C)C)C(=O)N[C@@H](C)C(=O)N[C@H](C)C(=O)N(C)C(CC(C)C)C(=O)N(C)[C@@H](CC(C)C)C(=O)N(C)[C@@H](C(C)C)C(=O)N1C` (single isomer, unassigned) [NIM811], the EC50 is 120 nM with Hepatitis C virus [5]; 1140 nM with Hepatitis C virus [6]; 170 nM in the experiment on Hepatitis C virus [7]; 830 nM in the experiment with Hepatitis C virus [1]; 1500 nM in the experiment on Hepatitis C virus [8]; 3.5 µM in the experiment with Hepatitis C virus [3]. Also, the results for the EC50 in the experiment on Hepatitis C virus [10], in the experiment with Hepatitis C virus [4] and with Hepatitis C virus [12] were 940 nM, 84 nM and 230 nM, respectively. In addition, the “fold change (FC)” value came to 17.9 with Hepatitis C virus [9] and 1 in the experiment with Hepatitis C virus [11].

Broadly, the EC50 is the concentration giving half of the maximal effect.
